The source of these data is ChEMBL document CHEMBL1129630, “Synthesis and structure-activity relationships of retinoid X receptor selective diaryl sulfide analogs of retinoic acid” (J Med Chem, 1996).

The target of test [1] is T1, Retinoic acid receptor RXR-alpha (Mus musculus, UniProt P28700).
T1 sequence (P28700 whole entry): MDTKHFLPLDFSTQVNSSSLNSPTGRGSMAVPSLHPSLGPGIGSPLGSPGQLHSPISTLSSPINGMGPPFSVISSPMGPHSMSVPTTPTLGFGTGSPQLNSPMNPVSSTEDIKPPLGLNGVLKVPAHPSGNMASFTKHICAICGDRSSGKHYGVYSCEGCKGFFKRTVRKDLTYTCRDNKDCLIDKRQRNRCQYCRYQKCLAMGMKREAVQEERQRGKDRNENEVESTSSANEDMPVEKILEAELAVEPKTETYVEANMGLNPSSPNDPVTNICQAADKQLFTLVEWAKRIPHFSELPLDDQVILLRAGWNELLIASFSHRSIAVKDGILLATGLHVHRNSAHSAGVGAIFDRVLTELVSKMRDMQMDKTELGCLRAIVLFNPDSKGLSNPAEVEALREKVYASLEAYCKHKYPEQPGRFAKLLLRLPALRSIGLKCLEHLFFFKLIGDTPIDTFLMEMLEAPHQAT
Nature of the test: Dissociation constant for binding to Retinoid X receptor alpha.

Test [2] has as its target T2, Retinoic acid receptor alpha (Homo sapiens, UniProt P10276).
T2 sequence (P10276 whole entry): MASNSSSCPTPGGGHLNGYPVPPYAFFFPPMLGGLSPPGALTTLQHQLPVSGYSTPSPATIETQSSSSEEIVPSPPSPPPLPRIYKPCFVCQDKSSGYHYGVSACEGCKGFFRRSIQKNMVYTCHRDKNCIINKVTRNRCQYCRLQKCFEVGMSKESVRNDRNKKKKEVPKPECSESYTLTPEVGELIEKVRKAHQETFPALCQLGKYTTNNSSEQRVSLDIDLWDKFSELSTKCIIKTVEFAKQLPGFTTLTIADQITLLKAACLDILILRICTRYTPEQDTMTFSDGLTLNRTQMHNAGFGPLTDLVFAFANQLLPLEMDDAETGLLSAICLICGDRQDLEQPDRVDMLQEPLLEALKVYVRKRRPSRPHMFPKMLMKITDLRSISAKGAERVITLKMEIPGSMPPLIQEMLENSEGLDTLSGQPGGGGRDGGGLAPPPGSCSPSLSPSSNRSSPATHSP
Nature of the test: Transcriptional activation of Retinoic acid receptor RAR alpha;NA=not active. On the set-up: species or system Cercopithecidae. The gist of the method: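 CV-1 cells transiently cotransfected with the receptor construct and a reporter gene, with induced transcription measured. Activity is normalized to all-trans RA. EC50 is the concentration giving 50% of maximal observed response, from a single experiment in triplicate.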

Test [3] has as its target T3, Retinoic acid receptor alpha (Mus musculus, UniProt P11416).
T3 sequence (P11416 whole entry): T2 sequence (P10276 whole entry) with T43S, E150D, V169A, R347K, P427S, G431T, N453H, H460Q
Put plainly: Dissociation constant for binding to Retinoic acid receptor alpha. Format: single protein. The gist of the method:
(§1)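 Competitive binding assays against each receptor subtype, with Kd values taken from competition.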

In test [4] the target is T4, Retinoic acid receptor RXR-beta (Homo sapiens, UniProt P28702).
T4 sequence (P28702 whole entry): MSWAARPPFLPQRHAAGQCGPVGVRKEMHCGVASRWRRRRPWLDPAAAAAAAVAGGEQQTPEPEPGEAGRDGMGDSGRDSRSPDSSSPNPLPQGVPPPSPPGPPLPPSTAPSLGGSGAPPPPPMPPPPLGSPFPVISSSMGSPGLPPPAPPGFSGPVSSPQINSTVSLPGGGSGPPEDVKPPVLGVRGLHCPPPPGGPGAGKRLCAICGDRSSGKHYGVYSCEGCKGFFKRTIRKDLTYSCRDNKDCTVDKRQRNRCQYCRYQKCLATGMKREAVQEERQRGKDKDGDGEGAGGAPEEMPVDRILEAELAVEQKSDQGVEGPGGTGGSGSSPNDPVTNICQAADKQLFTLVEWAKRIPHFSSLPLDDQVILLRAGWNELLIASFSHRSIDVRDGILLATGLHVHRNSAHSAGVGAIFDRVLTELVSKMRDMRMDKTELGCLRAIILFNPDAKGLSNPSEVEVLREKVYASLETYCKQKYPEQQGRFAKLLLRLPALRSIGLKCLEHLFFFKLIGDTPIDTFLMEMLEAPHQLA
Nature of the test: Transcriptional activation of Retinoid X receptor RXR beta. More on the design: species or system Cercopithecidae. The gist of the method: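 CV-1 cells transiently cotransfected with the receptor construct and a reporter gene, with induced transcription measured. Activity is normalized to all-trans RA.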

Test [5] concerns the target T5, Retinoic acid receptor beta (Mus musculus, UniProt P22605).
T5 sequence (P22605 whole entry): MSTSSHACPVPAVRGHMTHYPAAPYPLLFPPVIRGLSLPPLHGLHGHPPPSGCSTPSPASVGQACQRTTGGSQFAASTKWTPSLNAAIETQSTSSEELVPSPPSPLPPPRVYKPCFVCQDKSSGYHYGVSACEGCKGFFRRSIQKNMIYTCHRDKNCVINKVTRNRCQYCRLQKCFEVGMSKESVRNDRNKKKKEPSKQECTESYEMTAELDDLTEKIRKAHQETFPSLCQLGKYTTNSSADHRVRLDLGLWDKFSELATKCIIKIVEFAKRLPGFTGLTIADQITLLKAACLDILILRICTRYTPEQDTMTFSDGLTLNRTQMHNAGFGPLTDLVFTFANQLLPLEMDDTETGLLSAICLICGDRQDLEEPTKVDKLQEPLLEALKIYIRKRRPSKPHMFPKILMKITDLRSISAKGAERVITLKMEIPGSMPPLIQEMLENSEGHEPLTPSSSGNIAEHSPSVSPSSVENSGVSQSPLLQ
Nature of the test: Dissociation constant for binding to Retinoic acid receptor beta. Summed up:
as §1

SMILES strings stand for the structures. Changes are numbered by the printed parent chain.

Usually Kd stands for the concentration at which binding is half-saturated. Read a low Kd as a tighter complex. By EC50 is commonly meant the midpoint of the concentration-response curve. A high value points to lower potency in that assay.

`Cc1cc2c(cc1Sc1ccc(C(=O)O)cn1)C(C)(C)CCC2(C)C` had a Kd in test [1] of 32 nM. Also, the EC50 result in test [2] is recorded as “Not Active”.

`Cc1cc2c(cc1Sc1ncc(C(=O)O)s1)C(C)(C)CCC2(C)C`: the Kd in test [3], in test [5] and in test [1] was 1000 nM in each case. The EC50 in test [4] was 1300 nM; in test [2], “Not Active”.

`Cc1cc2c(cc1S(=O)(=O)c1ccc(C(=O)O)cc1)C(C)(C)CCC2(C)C`: the Kd in test [3] was over 10000 nM; in test [5] it was over 10000 nM; in test [1], 2520 nM. For the same molecule, the EC50 entry in test [2] is “Not Active”.

For the molecule `Cc1cc2c(cc1Sc1ccc(C(=O)O)cc1)C(C)(C)CCC2(C)C`, the results for the Kd in test [3], in test [5] and in test [1] were over 10000 nM, over 10000 nM and 296 nM, respectively. In addition, the EC50 was 300 nM in test [4] and “Not Active” in test [2].

Turning to `CC1(C)CCC(C)(C)c2cc(Sc3ccc(C(=O)O)cc3)ccc21`, the Kd in test [3] is 4080 nM; in test [5], 4240 nM; in test [1], 3870 nM. The EC50 result in test [2] is reported as “Not Active”.

Take `Cc1cc2c(cc1[S+]([O-])c1ccc(C(=O)O)cc1)C(C)(C)CCC2(C)C` (stereo not given): the Kd in test [3], in test [5] and in test [1] was over 10000 nM throughout. Moreover, the EC50 in test [4] is 3000 nM; in test [2], “Not Active”.
